Measurements from ChEMBL document CHEMBL1147217, “ent-Kaurane diterpenoids from croton tonkinensis inhibit LPS-induced NF-kappaB activation and NO production” (J Nat Prod, 2003).

Key:
RAW264.7 [1] = assay: Inhibition of LPS-induced NO production in mouse RAW264.7 cells after 24 hrs by Griess method; format: functional, cell-based; conditions: RAW264.7, 24 h
Procedure, shortened: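 RAW264.7 cells at 1 × 10^5 cells/well, 3 h incubation, then LPS (1 µg/mL) for 24 h with or without test agent. Supernatant nitrite measured as NO readout by Griess reaction (equal volume of 0.1% N-(1-naphthyl)ethylenediamine/1% sulfanilamide in 5% phosphoric acid); absorbance 570 nm. IC50 values; means ± SD of six independent experiments.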

[2] = (§1) Inhibition of LPS-induced NF-kappaB activation in mouse RAW264.7 cells after 24 hrs by SEAP reporter assay; format: cell-based; conditions: RAW264.7, 24 h
Procedure, shortened: (§2)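 RAW264.7 cells carrying a reporter plasmid with eight κB copies driving SEAP; seeded 5 × 10^4 cells/well, 3 h at 37 °C, then test agent at various concentrations plus LPS (1 µg/mL) for 24 h. Supernatant heated 65 °C 5 min, mixed with SEAP buffer (diethanolamine, MgCl2, L-homoarginine) 10 min 37 °C, then p-nitrophenyl phosphate at 37 °C; A405. IC50 values; means ± SD of six independent experiments.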

RAW264.7 [3] = assay: Cytotoxicity against mouse RAW264.7 cells upto 3 uM by MTT assay; format: cell-based
RAW264.7 [4] = assay: as §1; format: cell-based; procedure, shortened: as §2

| IC50 (RAW264.7 [1]) | IC50 [2] | SMILES | Activity (RAW264.7 [3]) | Activity (RAW264.7 [4]) |
| --- | --- | --- | --- | --- |
| 2010 nM | 2340 nM | C=C1C(=O)O[C@@H]2C3O[C@]3(C)CC/C=C(\C)CC[C@@H]12 (some centres undefined) | – | – |
| 260 nM | 110 nM | C=C1C(=O)[C@@]23[C@H](O)C[C@@H]4C(C)(C)CCC[C@@]4(C)[C@@H]2CC[C@@H]1[C@H]3O | Non-toxic | Dose-dependent effect |
| 210 nM | 100 nM | C=C1C(=O)[C@]23C[C@H]1CC[C@H]2[C@]1(C)CCC[C@](C)(COC(C)=O)[C@H]1C[C@H]3O | Non-toxic | Dose-dependent effect |
| 150 nM | 70 nM | C=C1C(=O)[C@@]23[C@H](O)C[C@@H]4[C@@](C)(COC(C)=O)CCC[C@@]4(C)[C@@H]2CC[C@@H]1[C@H]3O | Non-toxic | Dose-dependent effect |
| 470 nM | 420 nM | C=C1C(=O)[C@@]23[C@H](O)C[C@@H]4C(C)(C)CC[C@@H](OC(C)=O)[C@@]4(C)[C@@H]2CC[C@@H]1[C@H]3O | Non-toxic | Dose-dependent effect |

| SMILES | IC50 (RAW264.7 [1]) | IC50 [2] | Activity (RAW264.7 [3]) | Activity (RAW264.7 [4]) |
| --- | --- | --- | --- | --- |
| N=C(N)NN [PIMAGEDINE] | 4060 nM | – | – | – |
